Source: ChEMBL document CHEMBL1240314, “Small-molecule inhibitor of p53 binding to mitochondria protects mice from gamma radiation” (2006)
Calls of active or inactive are those of the source. The rule behind the calls is not given here.

Legend:
[1] = molecular target: Cellular tumor antigen p53 (Homo sapiens) (UniProt P04637); test: Inhibition of p53-dependent transactivation of p21 in gamma-stimulated human ConA cells; format: cell-based
In short: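 ConA cells given 10 µM test agent and 10 Gy gamma irradiation. Protein extracts taken 6 h post-irradiation and p21 detected by immunoblotting.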

[2] = molecular target: Cellular tumor antigen p53 (Homo sapiens) (UniProt P04637); test: Inhibition of p53-mediated transactivation in human MCF7 cells in presence of 50 ug/ml of 5-fluorouracil after 24 hrs by beta-galactosidase reporter gene assay; format: cell-based
In short: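 MCF7 cells carrying a lacZ reporter under a p53-responsive promoter, treated with 5-FU 50 µg ml–1 across a range of test-agent concentrations. β-galactosidase measured colorimetrically in cell extracts after 24 h drug incubation. Means ± s.d., n = 3.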

[3] = molecular target: Cellular tumor antigen p53 (Homo sapiens) (UniProt P04637); test: Inhibition of p53-mediated transactivation in human MCF7 cells in presence of 0.5 ug/ml of doxorubicin after 24 hrs by beta-galactosidase reporter gene assay; format: cell-based
In short: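 MCF7 cells with a p53-responsive lacZ reporter treated with Dox 0.5 mg ml–1 (so in the source) plus a range of compound concentrations; β-galactosidase measured colorimetrically in cell extracts after 24 h; means ± s.d., n = 3.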

NCI-H1299 [4] = test: Antiapoptotic activity against staurosporine-induced cell death in human H1299 cells assessed as caspase 3 activity at 10 uM after 24 hrs; format: functional, cell-based
NCI-H1299 [5] = test: Antiapoptotic activity against staurosporine-induced cell death in human H1299 cells assessed as caspase 7 activity at 10 uM after 24 hrs; format: functional, cell-based
HeLa [6] = test: Antiapoptotic activity against staurosporine-induced cell death in human HeLa cells assessed as caspase 3 activity at 10 uM after 24 hrs; format: functional, cell-based
HeLa [7] = test: Antiapoptotic activity against staurosporine-induced cell death in human HeLa cells assessed as caspase 7 activity at 10 uM after 24 hrs; format: functional, cell-based

Chain of Cellular tumor antigen p53 (Homo sapiens) (P04637 whole entry, looked up): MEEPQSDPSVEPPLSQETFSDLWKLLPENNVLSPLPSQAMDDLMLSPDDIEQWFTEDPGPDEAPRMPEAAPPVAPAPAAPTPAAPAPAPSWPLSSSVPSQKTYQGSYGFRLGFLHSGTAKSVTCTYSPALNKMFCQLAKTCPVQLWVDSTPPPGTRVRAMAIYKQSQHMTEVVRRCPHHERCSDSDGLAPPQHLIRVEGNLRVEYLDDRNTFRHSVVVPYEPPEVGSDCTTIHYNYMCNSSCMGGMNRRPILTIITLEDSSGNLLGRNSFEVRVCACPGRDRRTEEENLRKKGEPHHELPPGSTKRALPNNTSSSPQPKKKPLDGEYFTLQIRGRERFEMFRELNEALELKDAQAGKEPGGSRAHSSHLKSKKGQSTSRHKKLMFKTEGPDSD

## Cc1ccc(C(=O)Cn2c3c(sc2=N)CCCC3)cc1
[1]
  inhibition: Active

## O=c1[nH]cc(F)c(=O)[nH]1
[2]
  inhibition: inactive

## COc1cccc2c1C(=O)c1c(O)c3c(c(O)c1C2=O)C[C@@](O)(C(=O)CO)C[C@@H]3O[C@H]1C[C@H](N)[C@H](O)[C@H](C)O1
[3]
  inhibition: inactive

## CN[C@@H]1C[C@H]2O[C@@](C)([C@@H]1OC)n1c3ccccc3c3c4c(c5c6ccccc6n2c5c31)C(=O)NC4
NCI-H1299 [4]
  Activity: inactive
NCI-H1299 [5]
  Activity: inactive
HeLa [6]
  Activity: inactive
HeLa [7]
  Activity: inactive
